Source: PubChem
An excerpt weighted towards active compounds, which were near 3.1% of everything screened.
Apaf1 inhib = blocks human Apaf-1 apoptosome activity; O14727; reconstituted apoptosome caspase-3 activity, DEVD-Rh110 fluorescence; inhibition, % at 20 µM; 0.71% of 330,000 active; AID 489030; active means inhibition of at least 40% at 20 µM;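 further: plate controls were DMSO wells for no effect and DEVD-CHO caspase inhibitor wells for full effect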
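System: reconstituted apoptosome with Apaf-1, cytochrome c, caspase-9, procaspase-3, dATP; Signal: Rh110 fluorescence intensity; Schedule: 30 min compound preincubation, 50 min activation, room temperature; Reagent: cytochrome c trigger plus (Z-DEVD)2-Rh110 caspase-3 substrate.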
PREPL inhibitor = inhibitors of human prolyl oligopeptidase-like enzyme PREPL; 0.68% of 320,000 active; inhibition, % at 5.96 µM; AID 2751; recombinant PREPL, fluorescence polarization activity-based probe; in the data active means inhibition above about 43%;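 further: 0% = enzyme with DMSO and 100% = wells lacking enzyme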
MEKK2 mut-MEK5 = signal of MEK5 binding to mutant human MEKK2 PB1 domain; bead flow cytometry, Alexa488-MEK5 binding to MEKK2 mutant; percent response, % at 10 µM; 0.35% of 290,000 active; AID 1530; in the data active means percent response above about 24%, passing the limit was not always enough
MEKK3 PB1 HTS = raises or lowers MEK5 binding to the human MEKK3 PB1 domain; binding response (% of control), % at 10 µM; 1.4% of 290,000 active; AID 1529; Q99759; bead-based flow cytometry, Alexa488-MEK5 binding to MEKK3; actives lie on both sides; 0 = blocked by unlabeled MEK5, 100 = vehicle;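 active means binding response more than 3 SD above or below the average of its plate-row segment, actives on both sides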;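 further: Alexa488 bead fluorescence after subtracting the streptavidin-only scavenger bead signal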
Target sequence (Q99759 whole entry, looked up, the tested form may be a part): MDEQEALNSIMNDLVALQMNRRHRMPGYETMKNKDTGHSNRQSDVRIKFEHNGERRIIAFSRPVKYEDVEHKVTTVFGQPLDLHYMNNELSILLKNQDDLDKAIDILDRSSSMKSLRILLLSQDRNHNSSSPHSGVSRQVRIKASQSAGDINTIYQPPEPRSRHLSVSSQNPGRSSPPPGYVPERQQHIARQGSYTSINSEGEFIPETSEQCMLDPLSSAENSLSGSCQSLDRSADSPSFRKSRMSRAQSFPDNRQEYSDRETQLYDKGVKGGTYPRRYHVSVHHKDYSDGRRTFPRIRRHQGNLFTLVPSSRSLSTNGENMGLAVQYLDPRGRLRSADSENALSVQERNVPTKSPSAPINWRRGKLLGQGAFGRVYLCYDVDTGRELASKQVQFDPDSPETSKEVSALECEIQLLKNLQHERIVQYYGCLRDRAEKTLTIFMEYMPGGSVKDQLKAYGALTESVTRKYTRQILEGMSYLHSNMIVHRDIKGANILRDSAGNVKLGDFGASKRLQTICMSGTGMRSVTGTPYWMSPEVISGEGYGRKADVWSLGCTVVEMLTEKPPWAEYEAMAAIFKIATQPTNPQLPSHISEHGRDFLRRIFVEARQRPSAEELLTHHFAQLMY
UBC13 polyUb = inhibitors of human UBC13 polyubiquitin chain formation; inhibition, % at 20 µM; TR-FRET; 0.47% of 330,000 active; P61088; AID 485273; in the data active means inhibition above about 45%, passing the limit was not always enough
MEKK2wt PB1 HTS = raises or lowers MEK5 binding to wildtype human MEKK2 PB1 domain; Q9Y2U5; bead flow cytometry, Alexa488-MEK5 binding to MEKK2 WT; actives lie on both sides; binding response (% of control), % at 10 µM; 1.1% of 290,000 active; in the data active means binding response below about 67% or above about 130%
MEKK2wt confirm = raises or lowers MEK5 binding to wildtype human MEKK2, retest; shares compounds with MEKK3 PB1 HTS; bead flow cytometry, Alexa488-MEK5 binding to MEKK2 WT; actives lie on both sides; binding response (% of control), % at 10 µM; 2.4% of 5,900 active; in the data active means binding response below about 16% or above about 210%; inactive means in between
MEKK2mut confirm = signal of MEK5 binding to mutant human MEKK2, retest. shares compounds with MEKK3 PB1 HTS. bead flow cytometry, Alexa488-MEK5 binding to MEKK2 mutant. percent response, % at 10 µM. 2% of 5,900 active; in the data active means percent response mostly above about 71%, no sharp cut-off; inactive means mostly below about 38%;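 further: higher means compound restores mutant binding toward wildtype level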
MEKK3-MEK5 inh = MEKK3-MEK5 PB1 inhibition, single concentration confirmation; shares compounds with MEKK3 PB1 HTS; bead flow cytometry, Alexa488-MEK5 binding to MEKK3; stronger effect = lower value; binding response (% of control), % at 10 µM; 1.8% of 5,900 active; AID 1894;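 active means binding response below 72% of control, or above a set upper limit, though filed actives all read lower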;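 further: 100% = DMSO only wells and 0% = binding blocked by excess unlabeled MEK5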
* = called active by the depositor; · = no result shown; [ ] = dose if it differs, or a comment.

SMILES	Apaf1 inhib	PREPL inhibitor	MEKK2 mut-MEK5	MEKK3 PB1 HTS	UBC13 polyUb	MEKK2wt PB1 HTS	MEKK2wt confirm	MEKK2mut confirm	MEKK3-MEK5 inh
O=C(CSc1nccn1-c1ccccc1)NO	-17	1	51*	33*[inhibitor]	19	70	105	1	98
Cc1ccc(S(=O)(=O)N2[C@@H](c3ccc(F)cc3)C(C(=O)O)=CC[C@H]2c2cccs2)cc1	16	25	·	·	-14	·	·	·	·
COc1cccc(O)c1CN1CCC(C(=O)Nc2ccc(-c3cccc(C)c3)cc2)CC1	16	-12	61*	119	30	227*	134	16	101
CC(C)(C)c1ccc(Cn2nnc3c(=O)[nH]c(C4CCN(C(=O)c5ccco5)CC4)nc32)cc1	40	·	-3	103	14	99	·	·	·
Cc1cc(C)c2oc(C(=O)Nc3nnc(C(C)C)s3)cc(=O)c2c1	17	-1	2	212*	-16	118	79	-14	85
Cc1ccc(Cn2cccc2C2=NC(C)CO2)cc1 (centres undefined)	2	-3	5	125*	10	114	134	19	110
CC(=O)c1[nH]c(C)c(C(=O)N2CCCC(Nc3cccc(F)c3)C2)c1C (centres undefined)	4	6	2	98	5	100	·	·	·
CN(C)CCCN(C(=O)c1ccco1)c1nc2c(F)cccc2s1	-23	-110	68*	62*[inhibitor]	2	101	107	7	102
Clc1ccccc1OCCN1CCC(Cc2ccccc2)CC1	-16	-28	5	100	13	121	·	·	·
Nc1nonc1-n1nnc(C(=O)N/N=C/c2ccoc2)c1-c1ccccc1	1	-4	11	101	-3	102	·	·	·
Cc1ccc(-c2csc(N(CCCN(C)C)C(=O)c3ccco3)n2)cc1	-8	-70	30	114	14	202*	183	49	107
CC(C)c1ccc(-c2nn(-c3ccccc3)cc2C(=O)NCC2CCCO2)cc1 (centres undefined)	32	1	·	·	-2	·	·	·	·
CCOc1cc(N2CCOCC2)c(OCC)cc1NC(=O)CN1CCC(Cc2ccccc2)CC1	29	13	0	149*	-4	110	107	8	106
CCOc1cc(/C=C/c2cccc[n+]2C)ccc1O	-17	0	4	102	-28	106	·	·	·
Nc1ccc2c(c1)CC(=O)c1ccccc1S2	9	7	-2	97	5	94	·	·	·
Cc1ccc(N=Nc2cc(C)ccc2O)c(C)c1	9	·	-42	5.0*[inhibitor]	-16	8.0*[inhibitor]	105	-5	101
O=C(CCNS(=O)(=O)/C=C/c1ccccc1)NCCc1c[nH]c2ccccc12	4	6	-1	98	8	93	·	·	·
CCOCC(=O)Nc1ccc(C)c(Cl)c1	5	8	-6	77*[inhibitor]	0	85	104	7	103
Cc1ccc(NC(=O)COc2ccccc2C(=O)Nc2ccccc2)cc1Cl	-11	7	68*	103	-1	146*	138	12	106
CCCN1C(=O)/C(=C\C=C2/Sc3ccccc3N2CC)SC1=S	·	·	-26	37*[inhibitor]	·	7.0*[inhibitor]	30	-28	71*
COc1ccc([N+](=O)[O-])cc1NC(=O)COC(C)=O	1	1	-1	104	-1	100	·	·	·
Cc1ccc2cc(CN(Cc3ccco3)C(=O)NC3CCCCC3)c(=O)[nH]c2c1C	5	10	1	64*[inhibitor]	-8	78	118	10	108
CNC(=O)c1nn(-c2ccc(C)cc2)ccc1=O	-12	-5	25*	118	3	122	97	-7	98
COCCN1C(=O)/C(=C/c2ccc(N3CCCC3)cc2C)SC1=S	4	1	-36	59	-338	20*[inhibitor]	24	-33	56*
C=CC[C@H]1CC(C)=C[C@H](CC=C)N1	-1	1	195*	117	4	203*	99	-3	100
SMILES	Apaf1 inhib	PREPL inhibitor	MEKK2 mut-MEK5	MEKK3 PB1 HTS	UBC13 polyUb	MEKK2wt PB1 HTS	MEKK2wt confirm	MEKK2mut confirm	MEKK3-MEK5 inh
CCOc1ccc(CCNC(=O)C(C)n2nc(C)n3c(cc4occc43)c2=O)cc1OCC (centres undefined)	8	1	-44	83	-4	69*[inhibitor]	101	-2	102
COc1ccc(S(=O)(=O)NCCSc2ccc(C)cc2)cc1OC	8	2	9	122*	-3	123	98	1	100
O=C(CSc1nnc(CNc2ccc(F)cc2)n1CC1CCCO1)Nc1ccccc1 (centres undefined)	1	2	2	102	15	102	·	·	·
CCOC(=O)C1CCCN(C/C=C/c2ccccc2)C1 (centres undefined)	1	·	3	101	2	108	·	·	·
CC(C)(C)c1cc(C(=O)NC2CC2)n(Cc2ccc(F)cc2)n1	-15	-3	24	131*	8	116	100	1	104
CC(=O)Nc1ccc(OCC(O)CN2C(C)(C)CC(O)CC2(C)C)cc1 (centres undefined)	1	2	-1	74*[inhibitor]	1	96	102	-3	100
CC(=O)c1cccc(S(=O)(=O)Nc2ccccc2N2CCOCC2)c1	-10	6	·	·	0	·	·	·	·
S=C(NCCSCc1ccc(Cl)cc1)Nc1ccccc1	-2	5	·	·	4	·	·	·	·
Cc1ccc(S(=O)(=O)N2CCC(C(=O)OCC(=O)NC3(C#N)CCCCC3)CC2)cc1C	8	4	·	·	1	·	·	·	·
COc1ccccc1N1CCN(S(=O)(=O)c2ccccc2F)CC1	-11	10	-21	45*[inhibitor]	14	63	106	6	102
CC(C)c1nc2sc3c(=O)n(N)cnc3c2c2c1COC(C)(C)C2	3	-5	0	145*	17	104	120	31	119
CC(C)=CCC/C(C)=C/CC(C)(C)CNCCN1CCNCC1	18	-10	21	119	30	163*	111	12	105
O=C(O)CC(CN1C(=O)c2ccccc2C1=O)c1ccccc1 (centres undefined)	-10	3	·	·	0	·	·	·	·
